The test system of assay [1] is Huh-7. Put plainly: Anti-Hepatitis C Viral IRES activity of compound by measured as Fluci signal in HC40 cells. In kind it is functional, cell-based. Particulars: Homo sapiens. The procedure, abridged:
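Huh7-derived HC40 line expressing CAT-IRES-Fluci under a CMV promoter, so luciferase reports IRES-dependent translation. Cells seeded at 1.5×10^4/well 24 h before dosing. Compounds added at various concentrations in 0.2% DMSO final and incubated 24 h at 37 °C. Cells washed twice in PBS, lysed 10 min in the dark in luciferin lysis buffer, then luciferase read.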

A short description of assay [2]: Ratio of inhibitory concentration against Hepatitis C Viral IRES in HC40 cells to that of HCF cells was determined. It is filed as functional. The procedure, abridged: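 Ratio of the HC40 value to the HCF value. HCF cells are pooled Huh-7 stably transfected with CMV-Fluci (CMV control, no IRES control). Both lines seeded at 1.5×10^4/well 24 h ahead, dosed at various concentrations in 0.2% DMSO final for 24 h at 37 °C, washed twice in PBS, lysed in luciferin buffer for 10 min in the dark, and luciferase read.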

Assay [3] relates to Huh-7. Put plainly: Cytotoxic concentration of compound HC40 cells determined by using MTT assay. It is filed as functional. Particulars: Homo sapiens.

≈ marks a conversion by molar mass, not a printed value.

Drawing on ChEMBL document CHEMBL1133128, “Hepatitis C viral IRES inhibition by phenazine and phenazine-like molecules” (Bioorg Med Chem Lett, 2000), this text covers IC50, Ratio and CC50 for 14 compounds.

A word on the IC50: it is the concentration that gives 50% inhibition. Low values mean greater potency, high ones weaker potency. What is called CC50 is the concentration that lowers cell viability or growth by half.

Compound `CC(=O)[O-].Nc1ccc2nc3ccc(N)cc3[s+]c2c1` [THIONIN ACETATE] displayed an IC50 in the assay with Huh-7 [1] of 2.86 µg/mL. For the same compound, the Ratio in assay [2] came to 1.7. In the assay on Huh-7 [3], the CC50 was 4.67 µg/mL.

The compound `CN(C)c1ccc2c(c1)Sc1cc(N(C)C)ccc1N2C(=O)c1ccccc1` displayed a half-maximal inhibitory concentration (IC50) in the assay on Huh-7 [1] above 10 µg/mL. The same compound showed a CC50 with Huh-7 [3] above 10 µg/mL.

With `Nc1ccc2c(c1)Oc1ncccc1C(=O)N2`, the half-inhibitory concentration (IC50) in the assay on Huh-7 [1] is above 10 µg/mL. Besides, the CC50 in the assay on Huh-7 [3] is above 10 µg/mL.

`Cc1cc2nc3ccc(O)cc3nc2cc1N`: the IC50 in the assay on Huh-7 [1] is 3.74 µg/mL (≈ 16.6 µM). Also, the Ratio in assay [2] is above 2.7. The half-maximal cytotoxic concentration (CC50) with Huh-7 [3] is above 10 µg/mL.

Consider `Cc1cc2c(cc1N)N(c1ccccc1C)c1cc(N(C)C)c(C)cc1N2`, for which, in the assay on Huh-7 [1], 1 µg/mL (≈ 2.79 µM) corresponded to half-maximal inhibition (IC50). The Ratio in assay [2] came to 1. The compound also yielded a 50% cytotoxic concentration (CC50) in the assay with Huh-7 [3] above 10 µg/mL.

In the case of `CCN(CC)c1ccc2[o+]c3cc(C)c(N)cc3nc2c1.[Cl-]`, the IC50 in the assay on Huh-7 [1] amounted to 1 µg/mL. Further, the Ratio in assay [2] is 3. The same compound came in with a CC50 in the assay on Huh-7 [3] below 1 µg/mL.

In the assay on Huh-7 [1], `Nc1ccc(Nc2ccc(N)cc2)cc1` registered an IC50 above 10 µg/mL.

`Cc1cc2nc3ccc(N(C)C)cc3nc2cc1I` showed an IC50 in the assay on Huh-7 [1] above 10 µg/mL. The same compound had a cytotoxic concentration (CC50) with Huh-7 [3] above 10 µg/mL.

As to `Cc1cc2nc3ccc(N(C)C)cc3nc2cc1N`, it took 0.02 µg/mL (≈ 0.0793 µM) to reach half-maximal inhibition in the assay on Huh-7 [1] (IC50). Also, in assay [2], the Ratio was 10. Moreover, the CC50 in the assay with Huh-7 [3] is above 10 µg/mL.

The compound `Nc1ccc2c(c1)NC(=O)c1cc(N)cnc1O2` registered an IC50 with Huh-7 [1] above 10 µg/mL. The compound also registered a CC50 in the assay with Huh-7 [3] above 10 µg/mL.

In the case of `Nc1ccc2[nH]c3ccc(N)cc3c2c1`, in the assay with Huh-7 [1], the concentration for half-maximal inhibition (IC50) was above 10 µg/mL. In addition, the CC50 in the assay on Huh-7 [3] is above 10 µg/mL.

As for `Nc1cc2nc3ccccc3nc2cc1N`, the IC50 in the assay on Huh-7 [1] was determined as 4.03 µg/mL (≈ 19.2 µM). Moreover, in assay [2], the Ratio came out at 2.5. In the assay with Huh-7 [3], this compound yielded a half-maximal cytotoxic concentration (CC50) above 10 µg/mL.

`CN(C)c1ccc(Nc2ccc(N(C)C)cc2)cc1`: the IC50 with Huh-7 [1] stood at 2.19 µg/mL (≈ 8.58 µM). In addition, in assay [2], the Ratio is reported as 0.8. In the assay with Huh-7 [3], this compound came in with a CC50 of 2.3 µg/mL (≈ 9.01 µM).

As to `CN(C)c1ccc(C(=O)c2ccc(N(C)C)cc2)cc1` [MICHLER'S KETONE], the IC50 with Huh-7 [1] was above 10 µg/mL.
